Screening data from PubChem BioAssay.
SR-BI DiI inh: inhibitors of SR-BI mediated HDL lipid uptake, primary screen, ldlA[mSR-BI] cells, fluorescence, single point; ldlA[mSR-BI] CHO cells, DiI-HDL uptake fluorescence, 3 h; inhibition, % at 12.5 µM; 320,000 compounds, 0.96% hits; AID 488896, 2010;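 active = mean replicate inhibition of at least 70% and a set share of replicates each scoring 70 or more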
SR-BI DiI-HDL act: activators of SR-BI mediated DiI-HDL uptake, primary screen, ldlA[mSR-BI] CHO cells, DiI fluorescence | 3 h; 100 = double the neutral-control signal | activation, % at 12.5 µM | 320,000 compounds, 0.096% hits | AID 504775, 2011;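 active = mean replicate activation of at least 60% and every replicate at or above 60%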
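Test system: SR-BI-overexpressing, LDLR-lacking CHO cells; Also added: labelled HDL, 10 µg/mL; Measured by: bottom-read cell fluorescence after medium removal, ex 550/em 595 nm; Timing: 3 h uptake period with compound, 37 °C; Buffer or medium: F12, 0.5% BSA, 25 mM HEPES; Doses: single compound concentration, delivered by pin transfer.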
HIF act: HIF pathway transcriptional activators, primary screen, cell-based, U2OS HRE-luciferase, luminescence. U2OS HRE-luciferase reporter; normalized: DMSO 0%, desferrioxamine 100%. activation, % at 7.5 µM (by protocol). 300,000 compounds, 0.32% hits. AID 1910, 2009;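 active = mean activation of at least 10% of the iron chelator positive control signal, with at least half of replicates also reaching 10%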
AHR activator: AHR activators, primary screen, cell-based, luminescence, luciferase reporter, human. Aryl hydrocarbon receptor (Homo sapiens), P35869. AHR-responsive luciferase reporter cells. activation, % at 5 µM. 320,000 compounds, 2.5% hits. AID 2796, 2010; in the data active = activation above about 47%
Target sequence (P35869 whole entry, looked up): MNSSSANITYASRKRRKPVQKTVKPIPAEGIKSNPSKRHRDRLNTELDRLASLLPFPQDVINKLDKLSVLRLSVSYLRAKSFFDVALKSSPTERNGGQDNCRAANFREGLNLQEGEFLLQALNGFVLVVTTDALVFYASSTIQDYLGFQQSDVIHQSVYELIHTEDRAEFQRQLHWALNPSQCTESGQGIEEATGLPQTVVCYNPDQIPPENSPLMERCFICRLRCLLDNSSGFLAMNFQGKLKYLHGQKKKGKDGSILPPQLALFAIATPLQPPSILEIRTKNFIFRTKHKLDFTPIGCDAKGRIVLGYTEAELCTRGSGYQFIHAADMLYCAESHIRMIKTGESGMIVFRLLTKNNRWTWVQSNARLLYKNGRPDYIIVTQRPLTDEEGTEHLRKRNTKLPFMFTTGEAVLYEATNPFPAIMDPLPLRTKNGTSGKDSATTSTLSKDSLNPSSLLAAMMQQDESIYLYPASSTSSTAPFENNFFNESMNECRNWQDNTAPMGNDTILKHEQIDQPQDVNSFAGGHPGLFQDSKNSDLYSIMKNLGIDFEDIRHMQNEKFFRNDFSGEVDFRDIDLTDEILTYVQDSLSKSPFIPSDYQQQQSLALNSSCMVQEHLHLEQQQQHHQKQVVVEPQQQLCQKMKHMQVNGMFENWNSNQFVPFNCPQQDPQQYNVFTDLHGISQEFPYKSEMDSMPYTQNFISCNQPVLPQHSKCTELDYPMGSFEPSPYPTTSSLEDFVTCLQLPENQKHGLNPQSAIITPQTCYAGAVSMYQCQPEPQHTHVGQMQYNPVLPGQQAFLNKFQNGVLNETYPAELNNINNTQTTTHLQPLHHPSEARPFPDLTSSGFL
ABCB6 inh 2: ABCB6 transporter inhibitors, primary screen, K562-ABCB6 cells, flow cytometry, MLPCN library | ATP-binding cassette sub-family B member 6 (Homo sapiens), Q9NP58 | K562-ABCB6 porphyrin accumulation, 1 h; hits give low values | fluorescence ratio to DMSO, % at 10 µM | 360,000 compounds, 0.19% hits | AID 602162, 2011;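 active = fluorescence ratio to DMSO below 75%, the collection mean minus 3 SD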;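 note: signal is porphyrin accumulated inside mitochondria; lower ratio means ABCB6 inhibition with less porphyrin fluorescence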
GAA850 FXN act: FXN promoter activators, primary screen, cell-based, luciferase luminescence, HEK293 lucGAA850 | HEK293 lucGAA850 FXN promoter luciferase reporter, 24 h; percent of 10 µM SAHA response | activation, % at 6 µM | AID 540364, 2011 | 360,000 compounds, 0.56% hits;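 active = activation above the average of all compounds screened plus 3 SD, cutoff fixed separately per campaign, cut at about 7.5% in these data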
Each line names hits and unclear results; the compound was inactive in the other large screens; ! = not confirmed by another sample. This is a sample that favours compounds with a hit; in the whole collection about 3.9% have one here.

CCN(CC)CCCNC(=O)c1cc2c(-c3ccc(Cl)cc3)nn(C)c2s1	AHR activator 54 (no result: HIF act)
O=C(NC1CCCCC1)C1CCN(S(=O)(=O)c2cccc3nsnc23)CC1	none (no result: HIF act)
CNc1nc(-c2c[nH]c3ccccc23)cs1	none
COc1ccc(Cn2c(=O)c3[nH]cnc3n(-c3ccccc3C)c2=O)cc1	none
CCC(=O)Nc1cccc(-c2cn3ccccc3n2)c1	none
O=C(Nc1cc2c(cc1C(=O)O)OCCCO2)c1ccc(C(F)(F)F)cc1	AHR activator 73.4
Fc1cc(NC(=S)NCc2ccc(CNC(=S)Nc3ccc(Cl)c(F)c3)cc2)ccc1Cl	SR-BI DiI inh 73.3
Cc1ccccc1C(=O)O/N=C(\N)c1cccc([N+](=O)[O-])c1	AHR activator 94
COc1cccc(NC(=O)C2CC2)c1	none
O=C(O)CCC1(CCC(=O)O)CCCC(CCC(=O)O)(CCC(=O)O)C1=O	SR-BI DiI-HDL act 61 (no result: HIF act, AHR activator)
N/C(=N\N=C\c1ccc(O)cc1)c1nonc1N	none
CCOC(=O)C1=C(C)NC(=S)NC1c1ccc(OCC(=O)N2CCCCCC2)c(OC)c1 (configuration not stated)	SR-BI DiI inh inconclusive
Cc1c(Nc2cc(Cl)c3nonc3c2[N+](=O)[O-])c(=O)n(-c2ccccc2)n1C	ABCB6 inh 2 38.0, GAA850 FXN act 13.3 (no result: HIF act, AHR activator)
C=CC[n+]1ccc(/C=C2\C=Cc3cc(C)ccc3N2CC)c2ccccc21	SR-BI DiI inh 92.3 (no result: HIF act, AHR activator)
O=C(Cn1c(=S)[nH]c2ccccc2c1=O)NCCc1ccccc1	AHR activator 79.0
CCOc1ccc(-c2c(C(=O)N/N=C/c3c[nH]c4ccccc34)nnn2-c2nonc2N)cc1	SR-BI DiI inh 88
CCc1ccc(-c2nc(-c3ccncc3)no2)cc1	none (no result: HIF act)
CN(Cc1cccs1)C(=O)CSc1nc(N)cc(N)n1	HIF act 39.5
CCC(C)(C)n1nnnc1C(c1cc2cc3c(cc2[nH]c1=O)OCO3)N1CCN(C)CC1 (configuration not stated)	none
Cc1nc(SCc2nc3ccccc3[nH]2)c2oc3cc(Br)ccc3c2n1	AHR activator 77 (no result: HIF act)
COc1ccc(C=NNC(=O)c2ccccc2NS(=O)(=O)c2cccs2)cc1O	none (no result: HIF act)
Oc1c(Cl)cc(Cl)cc1/C=C/c1ccc2cccc(O)c2n1	AHR activator 51
N/C(=N\OC(=O)C(c1ccccc1)c1ccccc1)c1cccnc1	HIF act 72
Cc1ccccc1Cn1ccc(NC(=O)CCSc2nc(-c3ccco3)cc(C(F)(F)F)n2)n1	none
O=c1c2[nH]c3ccccc3c2ncn1C1CCCCC1	AHR activator 47.7
COc1cccc(CNC(=O)c2nnn(-c3ccc(OC(F)(F)F)cc3)c2N)c1	none
Cc1ccc(/C=C(\NC(=O)c2ccccc2)C(=O)OCc2ccccc2)cc1	none
O=C(O)c1ccc(-c2noc(-c3ccccc3F)n2)cc1	none
CCCCNC(=O)CC1N=C2c3ccccc3N=C(SCC(=O)Nc3cccc(C)c3)N2C1=O (configuration not stated)	none
COc1ccc(C(CC(=O)c2ccc(C)cc2)Sc2ccccc2N)cc1 (configuration not stated)	none (no result: SR-BI DiI inh, SR-BI DiI-HDL act, HIF act, AHR activator)
O=C(NCc1ccccc1)c1cc(C2CCCCN2S(=O)(=O)c2ccccc2)on1 (configuration not stated)	none (no result: SR-BI DiI inh, SR-BI DiI-HDL act, HIF act, AHR activator)
Cc1cc(NC(=O)CSc2nc3c([nH]c4ccccc43)c(=O)n2-c2cccc(C(F)(F)F)c2)no1	none (no result: AHR activator)
Cn1c(=O)n(CCOc2ccc(Cl)cc2Cl)c2ccccc21	none
COc1ccccc1-c1cc(C(F)(F)F)nc(S(C)(=O)=O)n1	HIF act 16.3
COc1cc(C(=O)OCCCN2CCCN(CCCOC(=O)c3cc(OC)c(OC)c(OC)c3)CC2)cc(OC)c1OC	SR-BI DiI inh 80.9
COc1cc2c(cc1NC(=O)COC(=O)[C@@H](NS(=O)(=O)c1cccc(Cl)c1)C(C)C)oc1ccccc12	AHR activator 57.3
O=c1[nH]c(/C=C/c2ccccc2[N+](=O)[O-])nc2ccccc12	AHR activator 78.7
Nc1nc(-c2ccccc2)c(CC(=O)O)s1	none (no result: SR-BI DiI inh, SR-BI DiI-HDL act, HIF act, AHR activator)
COc1ccc(CCNC(=O)c2cnn3c(C(F)F)cc(C)nc23)cc1OC	none
COCCN=c1scc(-c2cccs2)n1/N=C/c1ccc(O)c(O)c1O	none
CCCC(C)C(=O)Nc1nc(C)c(-c2csc(Nc3cc(OC)ccc3OC)n2)s1 (configuration not stated)	SR-BI DiI inh 93, AHR activator 74
O=C(CSc1nnc(Cn2c(=O)sc3ccccc32)n1-c1ccccc1)N1CCOCC1	none (no result: HIF act)
O=C(NNC(=O)c1ccccc1F)c1ccc(-c2ccc(Cl)cc2)o1	AHR activator 67.8
O=C(CCCC1=NS(=O)(=O)c2ccccc2N1)Nc1ccccc1	none
CN(C)/N=C/C=C1\CC/C(=C\c2ccc(Br)cc2)C1=O	none
O=C(/C=C/Nc1ccc(F)cc1Br)c1ccccc1	AHR activator 51.1 (no result: SR-BI DiI inh, SR-BI DiI-HDL act)
CCOCCOC(=O)c1[nH]c2c(c1C)C(=O)CC(c1ccc(OC)c(OC)c1)C2 (configuration not stated)	none
Cc1ccc(C)c(OCC(=O)O/N=C(\N)c2cccc([N+](=O)[O-])c2)c1	HIF act 114
CC(C)CC(=O)NCC(C)NC(=O)CC(C)C (configuration not stated)	SR-BI DiI-HDL act 73.3
C/C(=N/NC(=O)c1ccc(Br)o1)c1cccc(NC(=O)c2ccc(C)o2)c1	AHR activator 51
CN(C)/N=C/C=C1\CCC/C(=C/c2cccs2)C1=O	HIF act 10 (no result: SR-BI DiI inh, SR-BI DiI-HDL act)
CCOC(=O)CN(C(=O)Cn1nnc(-c2ccc(OC)cc2)n1)C(C(=O)NC1CCCC1)c1ccc(F)cc1 (configuration not stated)	none
COc1ccc(OCCCC(=O)Nc2nccs2)cc1	none
Cn1cccc1-c1nc2ccc(NC(=O)c3ccc([N+](=O)[O-])cc3)cc2[nH]1	SR-BI DiI inh 86.9
Cn1cnc(S(=O)(=O)Nc2ccccc2C(=O)NCC2CC2)c1	none
COc1ccc(C2CC3(CC(C)(C)NC(=S)N3)Oc3cc(O)cc(C)c32)cc1 (configuration not stated)	none
NNc1nc(Nc2ccccc2)nc(Nc2ccccc2)n1	AHR activator 81
CC(=O)c1cccc(NC(=O)/C=C/c2ccc([N+](=O)[O-])s2)c1	none (no result: AHR activator)
O=C(Nc1cccc2cccnc12)c1ccccc1Cl	none (no result: SR-BI DiI inh, SR-BI DiI-HDL act)
COc1ccc(Cl)cc1Nc1nc(N)nc(C(F)(F)F)n1	none
CCN(CC(=O)Nc1ccc2c(c1)OCCO2)c1ccc(S(=O)(=O)N2CCOCC2)cn1	none
